{"data": "Published values from different studies", "target": "Cannabinoid receptor 2 (CNR2, Homo sapiens, UniProt P34972)", "note": "Protocols differ between the studies behind these lines. pEC50, pIC50: −log10 of the molar value."}
{"Structure (SMILES)": "CCCCCn1cc(C(=O)C2C(C)(C)C2(C)C)c2ccccc21", "effect on": "GTPγS binding", "action": "agonist", "technique": "radiometric", "setting": "cell membranes", "measurement": "pEC50", "result": 6.48}
{"Structure (SMILES)": "CC1CCC(NC(=O)c2cc3cc(Br)cnc3n(CCN3CCOCC3)c2=O)CC1 (stereo not drawn)", "effect on": "ligand displacement", "technique": "radioligand", "measurement": "pIC50", "result": 8.31}
{"Structure (SMILES)": "NC(=O)[C@@H]1CC(F)(F)CN1C(=O)c1ccc(N2CC(F)(F)C2)c(OCC2CC2)n1", "effect on": "cAMP", "action": "agonist", "measurement": "pEC50", "result": 8.52}
{"Structure (SMILES)": "CC1(C)C(C(=O)c2cn(CCCCCF)c3ccccc23)C1(C)C", "effect on": "GTPγS binding", "action": "agonist", "technique": "radiometric", "setting": "cell membranes", "measurement": "pEC50", "result": 6.84}
{"Structure (SMILES)": "C[C@H]1CC[C@H]2[C@H](C1)c1c(O)cc(-c3csc4ccccc34)cc1OC2(C)C", "effect on": "GTPγS binding", "action": "agonist", "technique": "radiometric", "setting": "cell membranes", "measurement": "pEC50", "result": 4.80}
{"Structure (SMILES)": "CCOC(=O)C(CC)(CCCSCCOCCOCCOCCNC(=O)OC(C)(C)C)NC(=O)c1ccc(C2CC2)c(Cc2ccc(F)cc2)n1 (stereo not drawn)", "effect on": "cAMP", "action": "agonist", "measurement": "pEC50", "result": 8.00}
{"Structure (SMILES)": "Cc1nc([C@@](C)(CC2CC2)NC(=O)c2cc(OCC(F)(F)F)c(C3CC3)cn2)no1", "effect on": "cAMP", "action": "agonist", "measurement": "pEC50", "result": 8.10}
{"Structure (SMILES)": "CCOC(=O)[C@](CC)(CCC[S+]([O-])CCOCCOCCNC(=O)OC(C)(C)C)NC(=O)c1ccc(C2CC2)c(Cc2ccc(F)cc2)n1 (stereo partly drawn)", "effect on": "cAMP", "action": "agonist", "measurement": "pEC50", "result": 8.10}
{"Structure (SMILES)": "COc1ccc(-c2cnc3c(c2)cc(C(=O)NC2CCC(C)CC2)c(=O)n3CCN2CCOCC2)cc1 (stereo not drawn)", "effect on": "ligand displacement", "technique": "radioligand", "measurement": "pIC50", "result": 8.25}
